PubChem BioAssay
Records with an inconclusive call do not appear.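 The calls were made as follows, unless noted: active = viability at or below 27.92% in each of two runs, the all-compound median minus 4 SD; inconclusive = no clear call, values can overlap the other calls; inactive = the rest.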

Experiments:
[1] = S. cerevisiae growth inhibition in permissive medium (OD615), pilot counter-assay for S. cerevisiae lifespan shortening project, permissive growth control (AID 705;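 active = growth inhibition above 25% in both replicates, a cutoff set 3 SD above the mean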); conditions: OD615, 24 h, at 10 µM, active compounds read high
In short: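 System: Engineered DeaD yeast | Buffer or medium: SC raffinose/galactose permissive medium | Doses: 10 µM single dose, 0.25% DMSO | Times: 24 h exposure, 30 °C | Measured by: OD615 turbidity read | Read-out: Yeast growth inhibition indicated by reduced 24 h OD615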

[2] = S. cerevisiae growth inhibition in restrictive medium, OD615, pilot screen, restrictive growth control, yeast lifespan reduction project (AID 706;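 active = growth inhibition above a set limit, 3 SD over mean compound inhibition, in both replicates, cut at about 43% in these data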;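 also: modified DeaD lifespan yeast strain shifted to restrictive glucose medium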); conditions: OD615, 48 h, at 10 µM, active compounds read high
In short: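 Assay system: engineered S. cerevisiae DeaD strain; Buffer or medium: CSMM-D glucose medium; Dosing: 10 µM compound, 0.25% DMSO; Times: cell pre-growth 4 h, compound exposure 48 h, 30 °C; Detection: absorbance (optical density) measured at 615 nm.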

[3] = doxorubicin toxicity protection in MRP-1 cells – H69AR cells, CellTiter-Glo, duplicate, MRP-1 activator project, pilot screen (AID 807;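 active = viability increase at or above a cutoff of the median across tested compounds plus 3 SD, cut at about 8.5% in these data, passing the limit was not always enough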;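 also: compound pretreatment 18-22 h then 72 h combined with doxorubicin; 0% = doxorubicin alone and 100% = vehicle without doxorubicin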); conditions: H69AR viability with doxorubicin, CellTiter-Glo luminescence; at 10 µM; active compounds read high
[4] = viability of HCT116 without oncogenic beta-catenin – human colon tumor cells, pilot screen (AID 823;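 active = cell viability at or below a set limit in both duplicate runs, the limit being the all-compound median minus 4 SD, cut at about 23% in these data, passing the limit was not always enough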;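 also: 0% = wells killed by 20 µM Hyamine and 100% = untreated DMSO cell wells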); conditions: HCT116 beta-catenin knockout viability, CellTiter-Glo, 60 h; at 10 µM; active compounds read low
[5] = viability of PTEN-null HCT116 cells – cell-based, HCT116 clonal line, CellTiter-Glo, pilot screen (AID 824); conditions: HCT116 PTEN-deleted viability, 60 h, at 10 µM, active compounds read low;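 also: 0% = 20 µM Hyamine control and 100% = vehicle cell control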
[6] = RAM pathway blockade in budding yeast – dse1pr::URA3 reporter, 5-FOA selection, pilot screen (AID 869;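 active = inhibition over a set limit, the all-compound mean plus 3 SD, in both replicate runs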;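 also: 0% = DMSO wells with no growth and 100% = 10 µM 1-NA-PP1 with full growth; RAM network block rescues cells from 5-FOA so hits raise OD615 growth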); conditions: S. cerevisiae dse1pr::URA3 5-FOA growth, OD615, 2 d; at 10 µM; active compounds read high; strain carries analog-sensitive mutant Cbk1 kinase
[7] = RAM signaling pathway blockade in yeast – S. cerevisiae, Pdr1DBD-CYC8 efflux-inhibited sensitized strain, primary screen (AID 1298;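 active = RAM network inhibition above 8.4% in each of two replicates, 3 SD over the compound average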;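 also: 0% = DMSO untreated cells without growth and 100% = 10 µM 1-NA-PP1 full growth; higher means more yeast growth rescued from 5-FOA killing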); conditions: S. cerevisiae cbk1-as DSE1-URA3 strain, 5-FOA growth OD615, 2 d; at 50 µM; active compounds read high

COc1ccc(S(=O)(=O)N2CCC(C(=O)Nc3cccc(Cl)c3)CC2)cc1OC
inactive: growth inhibition [1] -2.42% | growth inhibition [2] -2.81% | viability increase [3] -3.54% | viability [4] 75.9% | viability [5] 78% | inhibition [6] 0.63% | RAM network inhibition [7] 1.52%

CC(C)CC(/C(O)=C(\C#N)c1nc2ccccc2[nH]1)N1C(=O)c2ccccc2C1=O (stereo not drawn)
inactive: growth inhibition [1] -13.3% | growth inhibition [2] -18.9% | viability increase [3] -2.01% | viability [4] 82% | viability [5] 73.3% | inhibition [6] 3.05% | RAM network inhibition [7] 4.23%

O=C(Nc1ccccc1)N(CCCN1CCOCC1)Cc1cccs1
inactive: growth inhibition [1] -1.32% | growth inhibition [2] 9.1% | viability increase [3] -3.05% | viability [4] 96.3% | viability [5] 93.9% | inhibition [6] 2.5% | RAM network inhibition [7] 0.88%

CCOC(=O)c1nnn(-c2nonc2N)c1-c1ccccc1
inactive: growth inhibition [1] -8.1% | growth inhibition [2] 7.27% | viability increase [3] -0.46% | viability [4] 98.7% | viability [5] 103% | inhibition [6] 2.83% | RAM network inhibition [7] 5.09%

CCOC(=O)N1CCC(NC(=O)c2cc3c(C)nc4ccccc4c3o2)CC1
inactive: growth inhibition [1] -14.7% | growth inhibition [2] -11.2% | viability increase [3] -3.16% | viability [4] 92.6% | viability [5] 91.5% | inhibition [6] 0.54% | RAM network inhibition [7] 3.54%

c1ccc(-c2nnc(SCc3nc4ccccc4[nH]3)n2Cc2ccco2)nc1
inactive: growth inhibition [1] -0.44% | growth inhibition [2] 10.8% | viability increase [3] -1.33% | viability [4] 90.3% | viability [5] 91% | inhibition [6] 0.04% | RAM network inhibition [7] -0.6%

O=C(CSc1ccc2nnc(-c3ccc(F)cc3)n2n1)N1CCOCC1
inactive: growth inhibition [1] -5.25% | growth inhibition [2] -2.17% | viability increase [3] -2.97% | viability [4] 105% | viability [5] 96.6% | inhibition [6] 0.08% | RAM network inhibition [7] 0.47%

COc1cc(C(=O)NCC(c2ccco2)N2CCCC2)ccc1OCc1c(C)noc1C (stereo not drawn)
inactive: growth inhibition [1] 0.045% | growth inhibition [2] -23.7% | viability increase [3] -4.73% | viability [4] 82.7% | viability [5] 83.8% | inhibition [6] 1.03% | RAM network inhibition [7] 3.83%

CCOc1ccccc1NC(=O)c1c(NC(=O)CNCc2ccco2)sc2c1CCC2
inactive: growth inhibition [1] 7.42% | growth inhibition [2] -15.1% | viability increase [3] -6.75% | viability [4] 76.7% | viability [5] 55.5% | inhibition [6] 1.43% | RAM network inhibition [7] 8.57%

COc1cc(C2NC(=O)NC(C)=C2C(=O)OC2CCCCC2)cc(Br)c1O (stereo not drawn)
inactive: growth inhibition [1] -9.15% | growth inhibition [2] -9.77% | viability increase [3] 0.18% | viability [4] 82.1% | viability [5] 77.3% | inhibition [6] 0.33% | RAM network inhibition [7] 8.82%

CCOC(=O)CN1CC23C=CC(O2)C(C(=O)O)C3C1=O (stereo not drawn)
inactive: growth inhibition [1] 2.83% | growth inhibition [2] -3.85% | viability increase [3] 0.14% | viability [4] 103% | viability [5] 107% | inhibition [6] 0.73% | RAM network inhibition [7] 4%

COc1ccc(-c2nc(CS(=O)(=O)CC(=O)Nc3ccc(Cl)cc3)c(C)o2)cc1
inactive: growth inhibition [1] -8.75% | growth inhibition [2] -7.49% | viability increase [3] -2.64% | viability [4] 48.5% | viability [5] 49.6% | inhibition [6] 2.77% | RAM network inhibition [7] 3.02%

CCS(=O)(=O)Nc1ccc(-c2ccc(NS(=O)(=O)CC)c(OC)c2)cc1OC
inactive: growth inhibition [1] -3.19% | growth inhibition [2] -1.95% | viability increase [3] -3.7% | viability [4] 103% | viability [5] 101% | inhibition [6] 2.69% | RAM network inhibition [7] 6.39%

O=C(O)c1ccc(N2CCCCCC2)c(N2C(=O)c3ccccc3C2=O)c1
inactive: growth inhibition [1] -18% | growth inhibition [2] 4.7% | viability increase [3] -0.78% | viability [4] 108% | viability [5] 98.2% | inhibition [6] 0.945% | RAM network inhibition [7] 3.42%

CCC(C#CCN1CCCCC1)(CC)OCCC#N
inactive: growth inhibition [1] -4.58% | growth inhibition [2] -9.71% | viability increase [3] -1.94% | viability [4] 102% | viability [5] 97.6% | inhibition [6] 0.79% | RAM network inhibition [7] 4.07%

Cc1cc(C)nc(NS(=O)(=O)c2ccc(NC(=O)C3CC(=O)N(c4ccccc4)C3)cc2)n1 (stereo not drawn)
inactive: growth inhibition [1] -4.82% | growth inhibition [2] 7.38% | viability increase [3] 1.33% | viability [4] 104% | viability [5] 100% | inhibition [6] 1.81% | RAM network inhibition [7] 3.68%

O=C(Cn1cc2c(n1)CCCC2)NCCCN1CCCC1
inactive: growth inhibition [1] -3.79% | growth inhibition [2] 4.09% | viability increase [3] 0.07% | viability [4] 105% | viability [5] 99.3% | inhibition [6] -0.37% | RAM network inhibition [7] 1.62%

O=C(CCn1c(=O)sc2ccccc21)NCCN1CCOCC1
inactive: growth inhibition [1] -3.08% | growth inhibition [2] -14.8% | viability increase [3] -1.01% | viability [4] 101% | viability [5] 106% | inhibition [6] 1.49% | RAM network inhibition [7] 1.56%

CCCC(NS(=O)(=O)c1ccc(Br)cc1)C(=O)O (stereo not drawn)
inactive: growth inhibition [1] -3.98% | growth inhibition [2] -0.42% | viability increase [3] -0.09% | viability [4] 104% | viability [5] 99.3% | inhibition [6] 0.57% | RAM network inhibition [7] 4.41%

Cn1c(SCC(=O)N2CCCCCC2)nc2c([nH]c3ccccc32)c1=O
inactive: growth inhibition [1] -14.3% | growth inhibition [2] -27.8% | viability increase [3] -5.85% | viability [4] 89% | viability [5] 86.7% | inhibition [6] 3.46% | RAM network inhibition [7] 8.37%

O=C1c2ccccc2S(=O)(=O)N1CC(O)COc1ccc(Br)cc1 (stereo not drawn)
inactive: growth inhibition [1] -2.32% | growth inhibition [2] 5.18% | viability increase [3] -0.35% | viability [4] 106% | viability [5] 97.4% | inhibition [6] 1.39% | RAM network inhibition [7] 2.2%

CC(=O)c1cccc(NC(=O)C2CCN(S(=O)(=O)c3ccc(F)cc3)CC2)c1
inactive: growth inhibition [1] -6.23% | growth inhibition [2] 1.16% | viability increase [3] -2.82% | viability [4] 92% | viability [5] 93.5% | inhibition [6] 3.66% | RAM network inhibition [7] 5.67%

O=C(CSCC(=O)NC1CC1)Nc1ccccc1
inactive: growth inhibition [1] -0.675% | growth inhibition [2] -11.9% | viability increase [3] -1.13% | viability [4] 98.2% | viability [5] 98.7% | inhibition [6] 0.03% | RAM network inhibition [7] -0.72%

O=C(c1cc2ccccn2n1)N1CCCC1
inactive: growth inhibition [1] -5.76% | growth inhibition [2] -2.7% | viability increase [3] -1.17% | viability [4] 103% | viability [5] 100% | inhibition [6] 1.79% | RAM network inhibition [7] 6.63%
